# Assay outcomes from PubChem.
# Env fusion inh = inhibitors of HIV Env-mediated cell fusion | HeLa-JRFL Env/CEM21 cell fusion, luciferase | AID 651610 | inhibition, % at 12.3 µM | hit rate 1.1% among 360,000;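 active = mean replicate inhibition score of at least 50 and every replicate individually at or above 50; inconclusive = only one of the two criteria met; inactive = mean below 50 and not all replicates reaching 50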;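 note: 0% = plate neutral controls and 100% = maraviroc near 300 nM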
# Cneo AK release = Cryptococcus neoformans lysis via adenylate kinase release. C. neoformans lysis, adenylate kinase release luminescence, 4 h; normalised: neutral wells 0, clomiphene wells 100. lysis activity, % at 15 µM. hit rate 0.2% among 360,000. AID 651654;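 active = mean lysis activity across replicates of at least 80%, whatever share of replicates individually reach that level; inactive = mean lysis activity below 80%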
#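 Schedule: static 4 h at 37 °C with compound, 1 h detection; system: C. neoformans cells; benchmarks: Clomiphene as positive control; buffer or medium: fresh YPD medium; measure: luminescence rise reflecting yeast cell lysis; measured by: luminescent adenylate kinase detection reagent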
# Ecoli rRNA inh = selective bacterial rRNA inhibition in E. coli. E. coli WT GFP vs humanized-ribosome RFP mutants, fluorescence, 24 h; hits give low values; DMSO median 0, no signal -100. GFP signal change (wild-type ribosome), % (concentration not given with the values). hit rate 1.6% among 350,000. AID 720706;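 active = significant combined selectivity score with lowered wild-type GFP, culture density cut under 30%, mutant RFP and density less affected; inactive = any of these conditions unmet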
# INS-1E GSIS act = GLuc luminescence reporter in INS-1E cells, primary screen for activators of glucose-dependent secretion of insulin | INS-1E GLuc reporter insulin secretion, 2-3 h | hit rate 0.61% among 370,000 | activation, % at 16.6 µM;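 active = lowest replicate activation of at least 40%, so every replicate reaches that level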;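 note: 0% = median of neutral control wells and 100% = median of IBMX positive control wells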
# F508del corr = CFTR F508del correction in bronchial cells; CFBE cells, YFP halide quenching; stimulated with forskolin plus potentiator P3; % fluorescence drop versus neutral controls; hit rate 0.36% among 350,000; AID 720511; activity (quench increase), % at 7.58 µM;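 active = mean added fluorescence quench of at least 8% versus neutral control, with both replicates also reaching 8%; inconclusive = only one of the mean or replicate conditions met; inactive = mean below 8% and not both replicates reaching 8%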;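 note: cells transiently co-express mutant CFTR-F508del with the halide-sensitive YFP; corrector assay measuring rescue of mutant channel to the surface after 24 h compound exposure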
# miR-122 sensor = miR-122 inhibition in Huh7 cells; activation (reporter increase), % at 12.5 µM; Huh7 miR-122 Renilla luciferase sensor, 48 h; neutral wells = 0, positive control = 100; AID 602342; hit rate 0.3% among 340,000;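 active = mean replicate activation score at least 90 and every replicate individually at or above 90; inconclusive = only one of the two criteria met; inactive = neither criterion met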;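 note: higher luciferase means less miR-122 activity so hits act as miR-122 inhibitors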
# AID977621 = growth inhibition of wild-type GFP E. coli, dose response, H69 mutant RFP, cherry-pick. 1,900 tested, under 10 active. E. coli wild-type GFP strain growth, fluorescence, 24 h. shares compounds with Ecoli rRNA inh. activity change, negative = inhibition at 50 µM;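 active = Wild-type ribosome reporter drop at least double the humanized mutant ribosome reporter drop, growth loss under a set limit; inconclusive = no clear call, values can overlap the other calls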;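 note: wild-type GFP and H69 mutant RFP strains grown together 50/50 in each well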
# AID977628 = growth of wild-type and h24-humanized E. coli strains – h24 mutant RFP vs wild-type GFP, cherry-pick, dose response | shares compounds with Ecoli rRNA inh | 1,900 tested, under 10 active | AID 977628 | E. coli WT GFP strain growth, fluorescence, 24 h | activity change, negative = inhibition at 50 µM;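 active = compound lowering the normal-ribosome reporter at least twice as much as the humanized-ribosome reporter, growth loss under a set limit; inconclusive = no clear call, values can overlap the other calls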;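 note: wild-type GFP and h24 humanized RFP strains co-cultured 1 to 1 per well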
# * marks the source's active call; other numbers are inactive results; ? = inconclusive; · = no result shown; [ ] = dose if it differs, or a comment. The list is not random: actives were taken first. Their share in the collection is about 3.1%.
SMILES,Env fusion inh,Cneo AK release,Ecoli rRNA inh,INS-1E GSIS act,F508del corr,miR-122 sensor,AID977621,AID977628
O=C(NCCCN1CCCC1=O)Nc1ccc(Cl)cc1Cl,-6,2,0,-2,1,·,·,·
COc1ccc(-c2nn(-c3ccccc3C)cc2CNCc2cccnc2)cc1F,-8,0,-18*,-5,-1,-3,3.6,-12
O=C(OCc1cn([C@H]2CN(Cc3cccs3)[C@@H](c3ccc(Cl)cc3)C[C@@H]2O)nn1)c1ccccc1,7,1,14,6,-2,4,·,·
Cc1ccc(S(=O)(=O)NCc2c(-c3ccccc3)noc2C)cc1,30,·,-23*,2,0,·,-8.6,-18
COc1cccc(NC(=O)c2ccc(C(=O)c3ccccc3)o2)c1,-19,-3,-33*,-40,1,3,-15,·
Nc1nc(SCC(=O)Nc2ccc(Oc3ccccc3)cc2)n[nH]1,11,-6,·,-9,·,-7,·,·
O=C(COc1cccc2c1CCN(Cc1ccccc1F)C2=O)N1CCCCC1,4,·,-39*,1,0,·,·,?
CCOC(=O)[C@]12CCCC=C1N(Cc1ccccc1)C(=O)[C@H](CC(=O)NCc1ccc(OC)c(OC)c1)C2,0,·,-3,-10,-2,·,·,·
CC(=O)N(CCC1(c2ccc(C)cc2)CCOC(C(C)C)C1)Cc1ccco1 (centres undefined),13,0,-20*,-47,2,0,-14,·
Cc1ccc(S(=O)(=O)N(C)c2cc(S(=O)(=O)N3CCOCC3)c(C)cc2C)cc1,16,1,-7,-3,-1,1,·,·
COc1cc(/C=N/NC(=O)c2ccccc2)ccc1O,-5,·,15,1,1,-2,·,·
CCC(=O)Nc1ccc2c(c1)OC[C@@H](C)N(Cc1ccccc1OC)C[C@@H](C)[C@@H](OC)CN(C)C2=O,·,52,2,2,1,·,·,·
C[C@H](CO)N1C[C@H](C)[C@H](CN(C)S(=O)(=O)c2cccc(F)c2)Oc2ncccc2C1=O,-1[16.7 µM],5,5,26,-1,9[16.7 µM],·,·
O=C(Nc1cccc2c1CCCC2)c1ccco1,·,·,-21*,26,0,9,-9.2,-11
Cc1noc(C)c1NC(=O)N1C[C@@H](O)COC[C@@H]2O[C@H](CC(=O)N3CCc4ccccc4C3)CC[C@H]21,-4[16.7 µM],1,4,7,-2,4[16.7 µM],·,·
O=S1(=O)N[C@H](Cc2ccccc2)COc2cccc(N3CCC[C@H]3CO)c21,18,·,-22*,-12,1,·,-9.2,·
O=C(COC(=O)CCC(=O)c1ccc(F)cc1)NCCc1ccccc1,23,-1,-21*,-3,-1,-6,-11,·
CC(=O)N1[C@@H](CO)[C@@H](c2ccc(C3=CCCC3)cc2)C12CN(C(=O)NC(C)C)C2,·,·,2,4,-3,·,·,·
CC(C)CC#Cc1ccc([C@H]2[C@@H](CO)N3CCCCN(S(=O)(=O)Cc4ccccc4)C[C@H]23)cc1,·,2,-21*,6,-1,-35[16.7 µM],·,?
C/C=C(/C)C(=O)O[C@@H]1c2cc(OC)c(OC)c(OC)c2-c2c(cc3c(c2OC)OCO3)C[C@H](C)[C@]1(C)O,23,-3,7,-19,-1,-1,·,·
COc1cccc(S(=O)(=O)N2CCCCN3[C@H](CO)[C@H](c4ccc(C#CC(C)C)cc4)[C@@H]3C2)c1,·,-1,-4,1,3,-27[16.7 µM],4.6,·
Fc1ccc(-c2nc3c(Cl)cc(C(F)(F)F)cn3c2Cc2ccsc2)cc1,-7,·,-17*,-17,-3,·,-12,-6.7
COc1ccc(N(CC(=O)Nc2cc(C)ccc2C)S(=O)(=O)c2c(C)noc2C)cc1,37,-2,-18,-11,-3,·,·,·
COC(=O)c1ccccc1NC(=O)c1ccccc1N(C)S(=O)(=O)c1ccccc1,13,2,3,4,1,-4,·,·
N#Cc1ccc(-c2ccc([C@H]3[C@@H](CO)N4C(=O)CN(C(=O)C5CCCCC5)C[C@@H]34)cc2)cc1,·,·,-4,-14,0,·,·,·
SMILES,Env fusion inh,Cneo AK release,Ecoli rRNA inh,INS-1E GSIS act,F508del corr,miR-122 sensor,AID977621,AID977628
O=C(NCC1CC1)[C@@H]1[C@@H](CO)[C@@H]2Cn3c(ccc(-c4ccccc4F)c3=O)[C@H]1N2Cc1cncnc1,·,-11,2,7,3,0[16.7 µM],·,·
CCCNC(=O)N1[C@H](CO)[C@H](c2ccccc2)[C@H]1CNC(=O)C1CCC1,·,·,-1,11,1,·,·,·
COc1ccc(Cc2c(-c3cccc(Cl)c3)nc3ccc(Cl)cn23)c(C)c1,-14,1,-19*,-6,-1,-7,?,-10
O=S1(=O)N[C@@H](Cc2ccccc2)COc2cc(N3CCC[C@H]3CO)ccc21,-14,·,-16*,-2,0,·,·,-8.9
CC(C)NC(=O)Nc1ccc2c(c1)CC(=O)N(C)C[C@@H](C)[C@H](CN(C)C)O2,·,·,6,-6,·,·,·,·
CC(C)C[C@@H]1COCc2cn(nn2)CC[C@H](Cc2ccccc2)C(=O)N1,1[16.7 µM],1,4,8,·,·,·,·
COC(=O)c1ccc2nc(-c3ccc(OC)c(OC)c3)c(Cc3ccc(C)cc3)n2c1,-9,0,-15*,0,-2,1,-19,·
O=c1c2ccccc2nc(SCc2ccccc2)n1CC1CCCO1 (centres undefined),35,·,-21*,12,-2,·,-12,-18
O=C(Nc1ccccc1Cl)c1ccc2c(c1)N(Cc1ccc(F)cc1)C(=O)CS2=O (centres undefined),-45,-1,-23*,11,1,-1,-12,·
O=S(=O)(Cc1ccc(Cl)cc1)N1CCN(Cc2ccc3c(c2)OCO3)CC1,11,0,-20*,-5,3,·,-10,?
CN(C)CCCNc1nc(-c2ccccc2)nc2ccccc12,-5,6,26,48,0,3,·,·
O=C(C[n+]1cc(-c2ccc(F)cc2)n2c1CCC2)c1cccs1,-62,-4,-16*,·,2,1,0.92,2.6
O=C(C[C@@H]1CC[C@H]2[C@@H](COC[C@H](O)CN2C(=O)Nc2ccc(Cl)c(Cl)c2)O1)NCc1ccncc1,-8[16.7 µM],27,-55,-41,-2,3[16.7 µM],·,·
